Bioassay records (PubChem)
An excerpt weighted towards active compounds, which were near 3.4% of everything screened.
AF4-AF9 inh: MLL-AF4/AF9 protein interaction inhibition. AlphaScreen, biotin-AF4 peptide binding to FLAG-AF9. inhibition, % at 10 µM. 350,000 tested, 0.47% active. AID 651704;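 active = every replicate reaching a set inhibition limit, whatever the replicate mean, cut at about 25% in these data; inconclusive = mean inhibition reaches that limit but some replicates miss it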;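 note: 0% = plate neutral control median and 100% = total signal loss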
ERAP1 inh: inhibitors of human ERAP1 aminopeptidase | Q9NZ08 | recombinant ERAP1, Leu-AMC fluorescence, 60 min | inhibition, % at 10.7 µM | 340,000 tested, 0.15% active | AID 652197;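 active = mean replicate inhibition of at least 30%, or all replicates individually reaching that 30% level; inactive = mean below 30% and not every replicate reaching it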;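 note: 0% = neutral control wells and 100% = L-leucinethiol positive control wells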
Target sequence (Q9NZ08 whole entry, looked up): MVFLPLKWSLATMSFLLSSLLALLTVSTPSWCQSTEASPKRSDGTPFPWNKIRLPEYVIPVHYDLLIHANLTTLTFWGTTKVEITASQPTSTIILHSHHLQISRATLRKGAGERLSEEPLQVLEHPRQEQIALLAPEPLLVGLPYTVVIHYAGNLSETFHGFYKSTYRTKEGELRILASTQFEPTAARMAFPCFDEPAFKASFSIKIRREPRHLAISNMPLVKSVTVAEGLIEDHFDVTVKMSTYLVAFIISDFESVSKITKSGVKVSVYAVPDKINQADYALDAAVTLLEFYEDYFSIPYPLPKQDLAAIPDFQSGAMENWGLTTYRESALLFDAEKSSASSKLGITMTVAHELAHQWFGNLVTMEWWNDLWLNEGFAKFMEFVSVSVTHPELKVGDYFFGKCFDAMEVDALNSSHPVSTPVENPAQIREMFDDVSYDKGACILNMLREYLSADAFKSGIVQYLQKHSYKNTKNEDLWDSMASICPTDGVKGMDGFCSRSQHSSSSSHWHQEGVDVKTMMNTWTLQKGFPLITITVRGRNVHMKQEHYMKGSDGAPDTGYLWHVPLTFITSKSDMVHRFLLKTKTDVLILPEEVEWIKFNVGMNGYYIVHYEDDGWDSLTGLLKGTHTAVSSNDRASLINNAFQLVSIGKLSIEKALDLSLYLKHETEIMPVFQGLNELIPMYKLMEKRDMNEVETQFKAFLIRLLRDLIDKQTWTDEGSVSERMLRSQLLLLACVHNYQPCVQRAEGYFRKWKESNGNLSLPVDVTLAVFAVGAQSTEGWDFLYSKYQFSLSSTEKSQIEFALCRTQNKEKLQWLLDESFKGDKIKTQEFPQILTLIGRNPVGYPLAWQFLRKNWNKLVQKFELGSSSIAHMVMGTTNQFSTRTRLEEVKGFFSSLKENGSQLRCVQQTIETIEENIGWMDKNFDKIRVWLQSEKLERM
SIRT5 inh: sirtuin-5 (human) deacylase inhibition | Q9NXA8 | Purified SirT5, succinyl-peptide AMC, trypsin-coupled fluorescence | inhibition, % at 15 µM | 330,000 tested, 1.1% active; in the data active = inhibition above about 15%; inconclusive = no clear call, values can overlap the other calls
rRNA inh HTS: inhibitors of bacterial rRNA selective over humanized ribosomes; E. coli WT GFP vs humanized-ribosome RFP mutants, fluorescence, 24 h; stronger effect = lower value; DMSO median 0, no signal -100; GFP signal change (wild-type ribosome), % (test concentration not listed); 350,000 tested, 1.6% active; AID 720706;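 active = significant combined selectivity score with lowered wild-type GFP, culture density cut under 30%, mutant RFP and density less affected; inactive = any of these conditions unmet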
E-sel inducer: E-selectin induction on HUVECs; 260,000 tested, 0.37% active; activation, % at 7.58 µM; HUVEC E-selectin immunofluorescence imaging; normalized: neutral wells 0, TNF-alpha wells 100; AID 686992; P16581;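 active = mean E-selectin-positive cell signal at least 10% of the positive control, reached in at least 60% of replicates, without over 20% cell loss; inconclusive = no rule given, readout overlaps actives, possibly toxicity-flagged; inactive = the rest, including those meeting only one limit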
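Assay system: HUVEC, human umbilical vein endothelial cells / Amount: 3,000 HUVEC/well / Controls: TNF-alpha positive control, DMSO neutral control / Compound dosing: single concentration / Medium: EGM-2 over gelatin coat / Evaluation: percent E-selectin-positive cells / Signal: immunofluorescence imaging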
S100A4 MyoIIA: inhibitors of human S100A4 binding to myosin IIA peptide. 360,000 tested, 0.14% active. inhibition, % at 10.7 µM. AID 652163. P26447. S100A4/TAMRA-MyoIIA peptide fluorescence polarization;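 active = mean inhibition of at least 70% across replicates, with every replicate also reaching that level; inconclusive = mean inhibition reaches 70% but some replicates fall short; inactive = mean inhibition below 70%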
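Test system: S100A4 monomer protein. Medium: HEPES buffer with Ca2+, pH 7.2. Reagent: fluorescent myosin IIA peptide, 5 nM. Compound dosing: single-point compound testing. Timing: 5 min between mix addition and reading. Benchmarks: DMSO neutral and TFP positive wells.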
An asterisk follows results filed as active; ? = inconclusive; . = not tested or not shown.

SMILES	AF4-AF9 inh	ERAP1 inh	SIRT5 inh	rRNA inh HTS	E-sel inducer	S100A4 MyoIIA
CO[C@H]1CN(C)C(=O)c2ccc(NS(=O)(=O)c3ccc(C)cc3)cc2OC[C@H](C)N(Cc2nccs2)C[C@@H]1C	1	-2	-2	1	0	10
COc1ccc(S(=O)(=O)Nc2ccc3c(c2)C(=O)N([C@@H](C)CO)C[C@@H](C)[C@@H](CN(C)S(=O)(=O)c2cccs2)OCCCC[C@H](C)O3)cc1	0	4	23*	-3	.	-22
CC(C)CC#Cc1ccc([C@@H]2[C@H](CO)N3C(=O)CN(C(=O)c4ccccn4)C[C@@H]23)cc1	0	0	1	-3	0	107*
Cn1c(SCC(=O)O)nnc1-c1ccc(NC(=O)c2ccc(Cl)c(Cl)c2)cc1	-1	-7	16*	-2	.	4
CC(C)CC#Cc1ccc([C@H]2[C@H](CO)N3C(=O)CN(C(=O)CN4CCOCC4)C[C@@H]23)cc1	.	.	-4	3	0	16
C[C@@H]1C=CCCO[C@]12C(=O)N(Cc1ccc(F)cc1)c1cccc(Br)c12	.	2	0	-2	0	-2
O=C(CCN1C(=O)S/C(=C\C=C\c2ccccc2)C1=O)Nc1ccc(O)cc1	5	1	-2	-25*	0	0
COc1cc2c(cc1OC)[C@@]13ON=C(c4ccc(OCCO)cc4)[C@@H]1CCN3CC2	-3	0	-2	.	.	-1
C[C@@H]1CN([C@@H](C)CO)C(=O)Cc2cc(NC(=O)c3ccncc3)ccc2O[C@@H]1CN(C)S(=O)(=O)c1cn(C)cn1	-16	-7	6	3	321*	2
CC1C(=NO)C(C)C(c2ccc(N(C)C)cc2)NC1c1ccc(N(C)C)cc1 (centres undefined)	43*	2	-10	-19	.	-11
O=C(C[C@H]1C[C@@H]2c3cc(NC(=O)Nc4ccccc4F)ccc3O[C@@H]2[C@H](CO)O1)NCc1ccncc1	3	0	1	-2	0	12
Cc1ccc(NC(=S)NCc2ccco2)c(C)c1	1	.	80*	2	0	2
C[C@H](CO)N1C[C@H](C)[C@H](CN(C)C(=O)Nc2ccc3c(c2)OCO3)Oc2ccc(NC(=O)Nc3ccc(C(F)(F)F)cc3)cc2C1=O	3	0	15*	-3	1	-5
Cc1cc(C)cc(NC(=O)CCc2c(C)nn(-c3ccc(N4CCCCC4)nn3)c2C)c1	4	1	5	13	.	1
N=C1/C(=C\c2ccc(-c3cc(Cl)cc(Cl)c3)o2)C(=O)N=C2SC=C(c3ccccc3)N12	.	.	.	.	2	.
COc1ccc(S(=O)(=O)Nc2ccc3c(c2)CC(=O)N([C@@H](C)CO)C[C@H](C)[C@H](CN(C)Cc2ccc(Oc4ccccc4)cc2)O3)cc1	6	3	17*	5	0	10
C[C@@H]1ON(C)[C@H]2C[C@H]3c4[nH]c5c(-c6ccccc6)cccc5c4CCN3C[C@@H]12	.	0	2	-26*	0	-10
C[C@H](CO)N1C[C@H](C)[C@@H](CN(C)Cc2ccc(Cl)c(Cl)c2)Oc2ccc(NS(=O)(=O)c3ccccc3)cc2CC1=O	0	-1	28*	1	0	9
COCC(=O)Nc1ccc2c(c1)C(=O)N(C)[C@H]1CC[C@H](CC(=O)NCc3cccc(F)c3)O[C@@H]1CO2	-3	0	2	2	0	10
Cc1ccc(S(=O)(=O)Nc2ccc3c(c2)C(=O)N([C@H](C)CO)C[C@@H](C)[C@H](CN(C)Cc2ccc(C(F)(F)F)cc2)OCCCC[C@H](C)O3)cc1	2	2	13	-2	.	43
COCC#Cc1ccc2c(c1)O[C@@H](CN(C)C(=O)c1ccccc1)[C@@H](C)CN([C@@H](C)CO)S2(=O)=O	1	-2	-3	-3	0	-2
COCC(=O)N1[C@@H](CO)[C@@H](c2ccccc2)C12CN(C(=O)c1cccc(F)c1)C2	-6	-3	-1	2	0	2
COCC(=O)N(C)C[C@@H]1Oc2ncc(Br)cc2C(=O)N([C@H](C)CO)C[C@H]1C	-1	1	-4	3	0	-3
COc1ccc(NC(=O)N(C)C[C@H]2Oc3c(NC(=O)NC4CCCCC4)cccc3C(=O)N([C@H](C)CO)C[C@H]2C)cc1	3	2	2	2	0	88*
O=C1c2ccccc2C(c2nnnn2-c2ccc3c(c2)OCCO3)N1CCc1ccccc1F (centres undefined)	0	.	-3	-34*	1	-8
CCN1CCN(c2ccc(NC(=O)c3ccc([N+](=O)[O-])o3)cc2Cl)CC1	2	-1	6	-38*	-2	-16
C[C@@H]1CN([C@@H](C)CO)C(=O)c2cc(-c3cccnc3)cnc2O[C@H]1CN(C)C(=O)Cc1cccnc1	-2	-1	1	8	1	2
